In brackets after ≈: the same amount, converted by molar mass. Activity calls are given as the source filed them. The calls are words filed in the database; no cut-off is given here.
How the values were obtained:
Human alphaherpesvirus 2 [1] = assay: (§1) In vitro minimum inhibitory concentration against herpes simplex virus-2 (HSV-2) by plaque-reduction assay in vero cells; type: functional
Human alphaherpesvirus 2 [2] = assay: In vitro maximum tolerated level against herpes simplex virus-2 (HSV-2) by plaque-reduction assay in vero cells; type: functional
Human alphaherpesvirus 2 [3] = assay: (§2) Minimum effective dose against herpes simplex virus-2 (HSV-2) by oral administration in female mice.; type: functional, organism-based
Procedure, shortened: (§3)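 Swiss female ICR mice (13–15 g) infected intravaginally with HSV-2 (Curtis) at a dose set for 80% mortality. Compound suspended in 1% gum tragacanth/2% Tween 80, given intragastrically at serial 2-fold doses, 20 mice per dose, 2 h before infection then twice daily for 5 d. Mortality followed 14 d; MED = lowest dose with survival differing from placebo (Mantel-Cox, Breslow).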

Human alphaherpesvirus 2 [4] = assay: In vivo maximum tolerated dose against herpes simplex virus-2 (HSV-2) by oral administration in female mice; type: functional
Human alphaherpesvirus 2 [5] = assay: as §2; type: functional; conditions: Human alphaherpesvirus 2, po; read-out: MED
Mus musculus = assay: Tested in vivo for minimum effective dose against herpes simplex virus-2 (HSV-2) by oral administration in female mice;not active; type: functional, organism-based; procedure, shortened: as §3
Vero [6] = assay: as §1; type: functional, cell-based; conditions: Chlorocebus sabaeus
Procedure, shortened: (§4)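 Vero monolayers (2 days old, confluent; Hank's MEM + 5% inactivated FCS, 37 °C, 2% CO2) infected with ~80 PFU; after 1-h adsorption, overlay of M199/5% FCS with 1:150 human immune serum globulin plus serial 2-fold compound dilutions (1:200 from DMSO). 3 d incubation, glutaraldehyde fix, crystal violet stain, plaque count. MIC = lowest concentration giving 50% plaque reduction; mean of ≥2 experiments.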

Human alphaherpesvirus 2 [7] = assay: as §1; type: functional, organism-based; procedure, shortened: as §4
Vero [8] = assay: Tested in vitro for minimum inhibitory concentration against herpes simplex virus-1 (HSV-1) 2992 strain by plaque-reduction assay in vero cells; type: functional; conditions: Chlorocebus sabaeus; procedure, shortened: as §4
Vero [9] = assay: Tested in vitro for minimum inhibitory concentration against herpes simplex virus-2 (HSV-2) 2115 strain by plaque-reduction assay in vero cells; type: functional; conditions: Chlorocebus sabaeus; procedure, shortened: as §4
Vero [10] = assay: Tested in vitro for minimum inhibitory concentration against herpes simplex virus-1 (HSV-1) F strain by plaque-reduction assay in vero cells; type: functional; conditions: Chlorocebus sabaeus; procedure, shortened: as §4
Vero [11] = assay: Tested in vitro for minimum inhibitory concentration against herpes simplex virus-2 (HSV-2) 2011 strain by plaque-reduction assay in vero cells; conditions: Chlorocebus sabaeus
Vero [12] = assay: Tested in vitro for minimum inhibitory concentration against herpes simplex virus-1 (HSV-1) KOS strain by plaque-reduction assay in vero cells; type: functional; conditions: Chlorocebus sabaeus; procedure, shortened: as §4
Vero [13] = assay: Tested in vitro for minimum inhibitory concentration against herpes simplex virus-1 (HSV-1) 1142 strain by plaque-reduction assay in vero cells; type: functional; conditions: Chlorocebus sabaeus; procedure, shortened: as §4
Vero [14] = assay: Tested in vitro for minimum inhibitory concentration against herpes simplex virus-1 (HSV-1) KOS, ACG strain by plaque-reduction assay in vero cells; type: functional; conditions: Chlorocebus sabaeus; procedure, shortened: as §4
Vero [15] = assay: Tested in vitro for minimum inhibitory concentration against herpes simplex virus-2 (HSV-2) curtis strain by plaque-reduction assay in vero cells; type: functional; conditions: Chlorocebus sabaeus; procedure, shortened: as §4
Vero [16] = assay: Tested in vitro for minimum inhibitory concentration against herpes simplex virus-2 (HSV-2) by plaque-reduction assay in vero cells; not active; type: functional, cell-based; conditions: Chlorocebus sabaeus; procedure, shortened: as §4
Vero [17] = assay: Tested in vitro for minimum inhibitory concentration against herpes simplex virus-2 (HSV-2) 2011 strain by plaque-reduction assay in vero cells; type: functional; conditions: Chlorocebus sabaeus; procedure, shortened: as §4

Compound	MIC (Human alphaherpesvirus 2 [1]) [mg/L]	MTL (Human alphaherpesvirus 2 [2]) [µg/mL]	MED (Human alphaherpesvirus 2 [3])	MTD (Human alphaherpesvirus 2 [4]) [mg/kg]	minimal effective dose (Human alphaherpesvirus 2 [5]) [mg/kg]	further results
Cc1ccc(-n2cc(C(N)=O)c(=O)c3ccc(-c4ccncc4)cc32)cc1	0.63 (≈ 1.77 µM)	>25	inactive	50	–	–
NC(=O)c1cn(-c2ccc(Br)cc2)c2cc(-c3ccncc3)ccc2c1=O	0.47 (≈ 1.12 µM)	>12.5	–	50	50	–
CCn1cc(C(=O)NO)c(=O)c2ccc(-c3ccncc3)cc21	6.8 (≈ 22 µM)	25	–	100	–	MED (Mus musculus): inactive
CCn1cc(C(N)=O)c(=O)c2ccc(-c3cccnc3)cc21	12 (≈ 40.9 µM)	50	inactive	100	–	–
CCn1cc(C(N)=O)c(=O)c2ccc(-c3cc(C)no3)cc21	12 (≈ 40.4 µM)	>100	inactive	>200	–	–
CCn1cc(C(N)=O)c(=O)c2ccc(-c3c(C)cncc3C)cc21	9.9 (≈ 30.8 µM)	12.5	inactive	25	–	–
NC(=O)c1cn(-c2ccc(F)cc2F)c2cc(-c3ccncc3)ccc2c1=O	2.2 (≈ 5.83 µM)	3.1	inactive	<25	–	–
NC(=O)c1cn(-c2ccc(Cl)c(Cl)c2)c2cc(-c3ccncc3)ccc2c1=O	0.52 (≈ 1.27 µM)	>100	–	100	50	–
CCn1cc(C(=O)NNC)c(=O)c2ccc(-c3ccncc3)cc21	–	25	–	–	–	MIC (Vero [6]): inactive
Cc1ccc(-n2cc(C(N)=O)c(=O)c3ccc(-c4ccncc4)cc32)cc1C	1 (≈ 2.71 µM)	>100	inactive	>200	–	–
NC(=O)c1cn(-c2ccccc2F)c2cc(-c3ccncc3)ccc2c1=O	–	1.6	inactive	100	–	MIC (Human alphaherpesvirus 2 [7]): inactive
COc1ccc(-n2cc(C(N)=O)c(=O)c3ccc(-c4ccncc4)cc32)cc1	1.3 (≈ 3.5 µM)	>25	inactive	50	–	–
NC(=O)c1cn(C2CC2)c2cc(-c3ccncc3)ccc2c1=O	4 (≈ 13.1 µM)	25	inactive	25	–	–
NC(=O)c1cn(Cc2ccc(Cl)c(Cl)c2)c2cc(-c3ccncc3)ccc2c1=O	1.7 (≈ 4.01 µM)	>100	inactive	>100	–	–
Cc1cc(-c2ccc3c(=O)c(C(N)=O)cn(-c4ccc(F)cc4)c3c2)sn1	0.25 (≈ 0.659 µM)	>100	inactive	>100	–	–
CCn1cc(C(N)=O)c(=O)c2ccc(-c3ccncc3)cc21	6.5 (≈ 22.2 µM)	12.5	–	50	50	–
NC(=O)c1cn(-c2ccc(F)cc2)c2cc(-c3ccncc3)ccc2c1=O	0.24 (≈ 0.668 µM)	6.25	–	50	25	MIC (Vero [8]): 0.24 mg/L (≈ 0.668 µM); MIC (Vero [9]): 0.13 mg/L (≈ 0.362 µM); MIC (Vero [10]): 0.13 mg/L (≈ 0.362 µM); MIC (Vero [11]): 0.15 mg/L (≈ 0.417 µM); MIC (Vero [12]): 0.23 mg/L (≈ 0.64 µM); MIC (Vero [13]): 0.18 mg/L (≈ 0.501 µM); MIC (Vero [14]): 0.32 mg/L (≈ 0.89 µM); MIC (Vero [15]): 0.24 mg/L (≈ 0.668 µM)
CCCCCn1cc(C(N)=O)c(=O)c2ccc(-c3ccncc3)cc21	4.8 (≈ 14.3 µM)	6.25	inactive	50	–	–
CCn1cc(C(N)=O)c(=O)c2ccc(-c3ccccn3)cc21	14 (≈ 47.7 µM)	25	inactive	100	–	–

Compound	MIC (Human alphaherpesvirus 2 [1]) [mg/L]	MTL (Human alphaherpesvirus 2 [2]) [µg/mL]	MED (Human alphaherpesvirus 2 [3])	MTD (Human alphaherpesvirus 2 [4]) [mg/kg]	minimal effective dose (Human alphaherpesvirus 2 [5]) [mg/kg]	further results
NC(=O)c1cn(-c2ccc(C(F)(F)F)cc2)c2cc(-c3ccncc3)ccc2c1=O	1 (≈ 2.44 µM)	>100	inactive	50	–	–
NC(=O)c1cn(-c2ccccc2)c2cc(-c3ccncc3)ccc2c1=O	0.78 (≈ 2.28 µM)	6.25	–	50	25	–
NC(=O)c1cn(-c2ccncc2)c2cc(-c3ccncc3)ccc2c1=O	7.2 (≈ 21 µM)	>200	–	75	75	–
NC(=O)c1cn(-c2ccc(F)cc2)c2cc(-c3cc[n+]([O-])cc3)ccc2c1=O	–	>12.5	–	100	25	MIC (Vero [6]): inactive
CCn1cc(C(=O)N(C)O)c(=O)c2ccc(-c3ccncc3)cc21	–	50	–	–	–	MIC (Vero [16]): inactive
C=CCn1cc(C(N)=O)c(=O)c2ccc(-c3ccncc3)cc21	2.9 (≈ 9.5 µM)	6.25	inactive	<50	–	–
NC(=O)c1c(N)n(-c2ccc(F)cc2)c2cc(-c3ccncc3)ccc2c1=O	0.33 (≈ 0.881 µM)	>100	–	50	50	–
Cn1cc(C(N)=O)c(=O)c2ccc(-c3ccncc3)cc21	4.6 (≈ 16.5 µM)	>25	inactive	25	–	–
CCn1cc(C(=O)NN)c(=O)c2ccc(-c3ccncc3)cc21	38 (≈ 123 µM)	50	–	100	–	MED (Mus musculus): inactive
Nc1nc2c(ncn2COCCO)c(=O)[nH]1 [ACYCLOVIR]	1.3 (≈ 5.77 µM)	>200	–	>200	12	MIC (Vero [8]): 11 mg/L (≈ 48.8 µM); MIC (Vero [9]): 77 mg/L (≈ 342 µM); MIC (Vero [10]): 0.29 mg/L (≈ 1.29 µM); MIC (Vero [17]): 43 mg/L (≈ 191 µM); MIC (Vero [12]): 0.14 mg/L (≈ 0.622 µM); MIC (Vero [13]): 7.8 mg/L (≈ 34.6 µM); MIC (Vero [14]): 43 mg/L (≈ 191 µM); MIC (Vero [15]): 1.3 mg/L (≈ 5.77 µM)
CCn1cc(C(N)=O)c(=O)c2ccc(-c3ccno3)cc21	5 (≈ 17.6 µM)	12.5	inactive	>200	–	–
NC(=O)c1cn(-c2ccc(F)cc2)c2cc(-c3ccccc3)ccc2c1=O	0.82 (≈ 2.29 µM)	12.5	inactive	>200	–	–
CCCCn1cc(C(N)=O)c(=O)c2ccc(-c3ccncc3)cc21	5.2 (≈ 16.2 µM)	6.25	inactive	50	–	–
CCn1c(=O)c(C(N)=O)c(O)c2ccc(-c3ccncc3)cc21	2.1 (≈ 6.79 µM)	6.25	–	100	100	–
NC(=O)c1cn(-c2cccc(F)c2)c2cc(-c3ccncc3)ccc2c1=O	0.71 (≈ 1.98 µM)	>25	–	50	50	–
Cc1cc(-c2ccc3c(=O)c(C(N)=O)cn(-c4ccc(F)cc4)c3c2)on1	0.26 (≈ 0.716 µM)	>100	inactive	>200	–	–
CCn1cc(C(=O)NC)c(=O)c2ccc(-c3ccncc3)cc21	9 (≈ 29.3 µM)	>25	–	50	50	–
NC(=O)c1cn(-c2ccc(Cl)cc2)c2cc(-c3ccncc3)ccc2c1=O	0.4 (≈ 1.06 µM)	>25	–	100	50	–

Source: ChEMBL document CHEMBL1127020, “3-Quinolinecarboxamides. A series of novel orally-active antiherpetic agents” (1993)
